From paper PMC5338039 (Biochemistry, 2017)
“Also recorded” adds a separate entry of the source.

Assays:
Assay type in all cases: cell-based
GPR55 K2.60A = GPR55 K2.60A (Homo sapiens, UniProt Q9Y2T6, K80A); assay: SRE luciferase assay, K2.60A mutant
Procedure, shortened: (§1)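 HA-tagged human GPR55 (WT or sequence-confirmed site-directed mutant, pcDNA3) co-transfected by lipofection with pGL4.33 luc2P/SRE reporter into HEK293 cells; 60,000 cells/well, switched to 1% FBS/DMEM after 5 h, overnight. Agonist test compounds (10 mM DMSO stocks) added for 5 h in serum-free DMEM, 37°C. Cells lysed 10 min at room temperature, luciferin injected, luminescence read immediately (RLU). EC50 from sigmoidal nonlinear regression.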

GPR55 F6.48A = GPR55 F6.48A (Homo sapiens, UniProt Q9Y2T6, F239A); assay: SRE luciferase assay, F6.48A mutant; conditions: F6.48A
Procedure, shortened: as §1

GPR55 M3.36A = GPR55 M3.36A (Homo sapiens, UniProt Q9Y2T6, M105A); assay: SRE luciferase assay, M3.36A mutant; conditions: M3.36A
Procedure, shortened: as §1

GPR55 Q7.36N = GPR55 Q7.36N (Homo sapiens, UniProt Q9Y2T6, Q271N); assay: SRE luciferase assay, Q7.36N mutant; conditions: Q7.36N
Procedure, shortened: as §1

GPR55 F6.55A = GPR55 F6.55A (Homo sapiens, UniProt Q9Y2T6, F246A); assay: SRE luciferase assay, F6.55A mutant; conditions: F6.55A
Procedure, shortened: as §1

GPR55 E3.29L = GPR55 E3.29L (Homo sapiens, UniProt Q9Y2T6, E98L); assay: SRE luciferase assay, E3.29L mutant; conditions: E3.29L
Procedure, shortened: as §1

GPR55 F6.55L = GPR55 F6.55L (Homo sapiens, UniProt Q9Y2T6, F246L); assay: SRE luciferase assay, F6.55L mutant; conditions: F6.55L
Procedure, shortened: as §1

GPR55 Q7.36A = GPR55 Q7.36A (Homo sapiens, UniProt Q9Y2T6, Q271A); assay: SRE luciferase assay, Q7.36A mutant; conditions: Q7.36A
Procedure, shortened: as §1

GPR55 C(10)A = GPR55 C(10)A (Homo sapiens, UniProt Q9Y2T6, C10A); assay: SRE luciferase assay, C; conditions: C(10)A
Procedure, shortened: as §1

GPR55 Y3.32F = GPR55 Y3.32F (Homo sapiens, UniProt Q9Y2T6, Y101F); assay: SRE luciferase assay, Y3.32F mutant; conditions: Y3.32F
Procedure, shortened: as §1

GPR55 Q6.58M = GPR55 Q6.58M (Homo sapiens, UniProt Q9Y2T6, Q249M); assay: SRE luciferase assay, Q6.58M mutant; conditions: Q6.58M
Procedure, shortened: as §1

GPR55 E3.29A = GPR55 E3.29A (Homo sapiens, UniProt Q9Y2T6, E98A); assay: SRE luciferase assay, E3.29A mutant; conditions: E3.29A
Procedure, shortened: as §1

GPR55 C(260)A = GPR55 C(260)A (Homo sapiens, UniProt Q9Y2T6, C260A); assay: SRE luciferase assay, C; conditions: C(260)A
Procedure, shortened: as §1

GPR55 H(170)F = GPR55 H(170)F (Homo sapiens, UniProt Q9Y2T6, H170F); assay: SRE luciferase assay, H; conditions: H(170)F
Procedure, shortened: as §1

GPR55 Y3.32L = GPR55 Y3.32L (Homo sapiens, UniProt Q9Y2T6, Y101L); assay: SRE luciferase assay, Y3.32L mutant; conditions: Y3.32L
Procedure, shortened: as §1

Sequence of GPR55 Y3.32F (Q9Y2T6 whole entry Y101F): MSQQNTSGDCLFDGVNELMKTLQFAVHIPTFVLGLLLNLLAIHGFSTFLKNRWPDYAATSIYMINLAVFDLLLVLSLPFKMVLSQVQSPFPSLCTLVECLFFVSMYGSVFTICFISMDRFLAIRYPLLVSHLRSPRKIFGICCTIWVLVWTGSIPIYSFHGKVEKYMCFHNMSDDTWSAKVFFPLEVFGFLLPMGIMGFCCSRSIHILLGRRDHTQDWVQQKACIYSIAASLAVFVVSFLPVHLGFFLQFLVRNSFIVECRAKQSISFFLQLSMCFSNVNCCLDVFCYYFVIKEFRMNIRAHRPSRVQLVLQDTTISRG
Sequence of GPR55 Q6.58M (Q9Y2T6 whole entry Q249M): as the sequence (Q9Y2T6 whole entry Y101F) above, with F101Y, Q249M counted along it
Sequence of GPR55 M3.36A (Q9Y2T6 whole entry M105A): as the sequence (Q9Y2T6 whole entry Y101F) above, with F101Y, M105A counted along it
Sequence of GPR55 H(170)F (Q9Y2T6 whole entry H170F): as the sequence (Q9Y2T6 whole entry Y101F) above, with F101Y, H170F counted along it
Sequence of GPR55 F6.48A (Q9Y2T6 whole entry F239A): as the sequence (Q9Y2T6 whole entry Y101F) above, with F101Y, F239A counted along it
Sequence of GPR55 Y3.32L (Q9Y2T6 whole entry Y101L): as the sequence (Q9Y2T6 whole entry Y101F) above, with F101L counted along it
Sequence of GPR55 E3.29A (Q9Y2T6 whole entry E98A): as the sequence (Q9Y2T6 whole entry Y101F) above, with E98A, F101Y counted along it
Sequence of GPR55 K2.60A (Q9Y2T6 whole entry K80A): as the sequence (Q9Y2T6 whole entry Y101F) above, with K80A, F101Y counted along it
Sequence of GPR55 F6.55L (Q9Y2T6 whole entry F246L): as the sequence (Q9Y2T6 whole entry Y101F) above, with F101Y, F246L counted along it
Sequence of GPR55 Q7.36A (Q9Y2T6 whole entry Q271A): as the sequence (Q9Y2T6 whole entry Y101F) above, with F101Y, Q271A counted along it
Sequence of GPR55 Q7.36N (Q9Y2T6 whole entry Q271N): as the sequence (Q9Y2T6 whole entry Y101F) above, with F101Y, Q271N counted along it
Sequence of GPR55 C(10)A (Q9Y2T6 whole entry C10A): as the sequence (Q9Y2T6 whole entry Y101F) above, with C10A, F101Y counted along it
Sequence of GPR55 C(260)A (Q9Y2T6 whole entry C260A): as the sequence (Q9Y2T6 whole entry Y101F) above, with F101Y, C260A counted along it
Sequence of GPR55 E3.29L (Q9Y2T6 whole entry E98L): as the sequence (Q9Y2T6 whole entry Y101F) above, with E98L, F101Y counted along it
Sequence of GPR55 F6.55A (Q9Y2T6 whole entry F246A): as the sequence (Q9Y2T6 whole entry Y101F) above, with F101Y, F246A counted along it

SRE response compared with WT (in words) (GPR55 Q7.36N): little to no effect
SRE response compared with WT (in words) (GPR55 F6.55A): little to no effect
SRE response compared with WT (in words) (GPR55 F6.55L): little to no effect
SRE response compared with WT (in words) (GPR55 Q7.36A): little to no effect
SRE response compared with WT (in words) (GPR55 C(10)A): right shifted curves
SRE response compared with WT (in words) (GPR55 C(260)A): right shifted curves
Substance: l-α-lysophosphatidylinositol [LPI]
SRE response compared with WT (in words) (GPR55 K2.60A): did not show any LPI-induced responses; also recorded: loss of function
SRE response compared with WT (in words) (GPR55 F6.48A): right shifted curves; also recorded: reduces LPI's ability to signal
SRE response compared with WT (in words) (GPR55 M3.36A): right shifted curves; also recorded: reduces LPI's ability to signal
SRE response compared with WT (in words) (GPR55 E3.29L): slight response at high concentrations of LPI
SRE response compared with WT (in words) (GPR55 Y3.32F): right shifted curves; also recorded: reduced signaling
SRE response compared with WT (in words) (GPR55 Q6.58M): little to no effect; also recorded: essentially no effect
SRE response compared with WT (in words) (GPR55 E3.29A): slight response at high concentrations of LPI; also recorded: loss of function
SRE response compared with WT (in words) (GPR55 H(170)F): right shifted curves; also recorded: reduced signaling
SRE response compared with WT (in words) (GPR55 Y3.32L): right shifted curves; also recorded: reduced signaling
